Bioassay records from PubChem.
This is a sample that favours compounds with a hit; in the whole collection about 4.6% have one here.
OX1R antag-1: OX1R (HCRTR1) antagonists, primary screen, fluorescence, CHO/OX1R cells, Fluo-8 calcium, orexin A. Fluo-8 calcium fluorescence. inhibition, % at 5 µM. actives 0.43% (n = 330,000). AID 434989, 2010;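 active means inhibition above its plate's threshold, mean inhibition of all tested compounds on the plate plus 3 SD, cut at about 37% in these data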;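 further: 0% = orexin A challenge wells and 100% = SB-334867-A antagonist wells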
TAAR1 antagonist: human TAAR1 antagonists, primary screen, Fluo-8 calcium fluorescence, CHO RD-HGA16 cells; antagonist; inhibition, % at 3 µM; actives 1.5% (n = 360,000); AID 624466, 2012;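 active means inhibition above a per-plate cutoff, the mean inhibition of test compounds on that plate plus 3 SD, cut at about 49% in these data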;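 further: 0% = DMSO plus EC80 beta-PEA response and 100% = DMSO alone without agonist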
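System: RD-HGA16 CHO cells with stable hTAAR1 and Gα16 | Probe or stimulus: EC80 β-phenethylamine stimulus | Dosing: 3 µM, single point | Times: Dye loading 75 min at 37 °C, then 30 min room temperature | Measured by: Fluo-8 calcium-sensitive fluorescence | Read-out basis: % inhibition of agonist calcium response | Replicates: n of 1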
CHO parental Ca: ATP-evoked calcium signal inhibitors, parental CHO, primary screen, counter-screen for OX1R antagonist project, cell-based, fluorescence, Fluo-8 calcium dye | inhibition, % at 5.6 µM | actives 0.63% (n = 330,000) | parental CHO-K1, ATP-induced calcium, Fluo-8 fluorescence;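 active means inhibition above that plate's mean sample inhibition plus 3 SD, cut at about 26% in these data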;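 further: 0% = ATP-challenged DMSO wells and 100% = DMSO wells without ATP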
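Assay system: parental CHO cells; Read-out basis: percent inhibition of ATP-evoked calcium rise, normalized to controls; Benchmarks: ATP and no-ATP DMSO wells; Compound dosing: single nominal dose of 5.6 µM per compound; Signal: Fluo-8 calcium dye fluorescence; Also added: ATP as calcium-mobilizing challenge; Repeats: singlicate.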
OX1R antag-2: antagonists of human orexin 1 receptor (OX1R). Orexin/Hypocretin receptor type 1 (Homo sapiens), O43613. OX1R-expressing cells, FRET antagonist read-out. inhibition, % at 6.6 µM. actives 1.8% (n = 330,000); in the data active means inhibition mostly above about 38%, no sharp cut-off; inactive means mostly below about 40%;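 further: 0% = agonist challenge alone and 100% = reference antagonist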
GPR7 antagonist: GPR7 receptor antagonists, primary screen, cell-based, fluorescence, single concentration | Neuropeptides B/W receptor type 1 (Homo sapiens), P48145 | AID 1861, 2009 | GPR7-expressing cells, fluorescence antagonist assay | inhibition, % at 4.4 µM | actives 1.1% (n = 290,000); in the data active means inhibition above about 16%, passing the limit was not always enough;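 further: cells stimulated with the agonist NPW; 0% = agonist with vehicle and 100% = vehicle without agonist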
Target sequence (P48145 whole entry, looked up): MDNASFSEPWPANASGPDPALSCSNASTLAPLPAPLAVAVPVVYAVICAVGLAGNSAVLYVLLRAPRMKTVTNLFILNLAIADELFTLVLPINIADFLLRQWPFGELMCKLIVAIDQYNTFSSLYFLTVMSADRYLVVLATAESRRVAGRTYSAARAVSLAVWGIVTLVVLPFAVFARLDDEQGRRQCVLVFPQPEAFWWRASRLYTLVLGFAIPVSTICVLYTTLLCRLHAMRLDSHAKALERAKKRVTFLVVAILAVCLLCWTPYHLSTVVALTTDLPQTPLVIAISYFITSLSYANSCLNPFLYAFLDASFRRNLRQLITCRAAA
TAAR1 agonist: human TAAR1 agonists, primary screen, Fluo-8 calcium fluorescence, CHO RD-HGA16 cells | vehicle wells 0%, saturating PEA agonist 100% | activation, % at 3 µM | actives 0.99% (n = 360,000);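 active means activation above the mean activation of all test compounds in the run plus 3 SD, cut at about 38% in these data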
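Test system: RD-HGA16 (CHO) cells co-expressing Gα16 and hTAAR1; dosing: one-point dosing at 3 µM (nominal); timing: 17-24 h seeding, 75 min 37 °C dye, 30 min RT; signal: kinetic Fluo-8 calcium fluorescence; read-out basis: % activation relative to PEA EC100 response; controls: DMSO and PEA EC100; replicates: n 1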
Numbers without * were called inactive; . = not tested or not shown.

SMILES	OX1R antag-1	TAAR1 antagonist	CHO parental Ca	OX1R antag-2	GPR7 antagonist	TAAR1 agonist
O=C(c1ccc([N+](=O)[O-])cc1[N+](=O)[O-])N1CCN(C(=O)C2CCCO2)CC1 (stereo unspecified)	-6	8	-4	34*	.	6
CC(C)Cn1c(N)c(C(=O)COC(=O)Cc2cccc(C(F)(F)F)c2)c(=O)n(C)c1=O	8	41	55*	29	.	8
Cc1ccc(-n2c(-c3cnccn3)n[nH]c2=S)cc1	-7	-3	-3	-5	-9	5
COc1cccc(-c2ccc(C#N)c(SCC(=O)NCCc3cccc(Cl)c3)n2)c1	2	72*	-9	17	2	8
COc1ccc(C2/C=C\CN(C(=O)Nc3ccc(C(F)(F)F)cc3)CC(=O)N2Cc2ccc(F)cc2)cc1 (stereo unspecified)	9	.	60*	33	.	.
CCOC(=O)c1cc2c(c(CCO)n1)[C@H](CCO)N(S(=O)(=O)C(C)(C)C)C2	.	-5	.	.	.	1
O=C(c1ccccn1)N(Cc1cccs1)C1(C(=O)NC2CCCCC2)CCCCC1	-18	-39	-19	5	3	1
CC(C)(C)c1cc(C(=O)NNc2cc(C(F)(F)F)ccc2Cl)n(Cc2ccccc2)n1	4	34	-7	45*	-10	9
O=C(c1nc2nc(-c3ccc(Cl)cc3)cc(C(F)(F)F)n2n1)N1CCOCC1	-23	-16	-18	46*	-6	0
Cc1sc2ncnc(N3CCC(C(=O)NNC(=O)c4ccc(Cl)cc4)CC3)c2c1C	-22	44	-10	34	.	10
COc1ccc(-c2nc(CS(=O)CC(=O)NCCc3ccc(OC)c(OC)c3)c(C)o2)cc1 (stereo unspecified)	-22	3	-2	9	-11	-1
CCOC(=O)C1=C(C)Nc2ccccc2N/C1=N\S(=O)(=O)c1ccc(Cl)cc1	6	32	-1	30*	.	8
CCOC(Cn1cc([N+](=O)[O-])c(=O)[nH]c1=O)OCC	.	-11	.	.	.	1
NS(=O)(=O)c1ccc(Nc2ncccc2[N+](=O)[O-])cc1	1	12	4	58*	-1	4
CN(C)C(=O)C1CCC(=O)N1Cc1cccs1 (stereo unspecified)	-14	0	6	9	16*	3
COC(=O)c1c(C)[nH]c(C=O)c1-c1ccccc1	-12	12	-12	11	-13	2
Cc1n[nH]c(=O)nc1NCCc1ccccc1	-2	0	5	16	3	40*
Cn1c(Cn2c(=O)sc3ccccc32)nnc1SCc1cccc(F)c1	-15	-11	-13	8	-8	0
Cc1ccc(-n2c(Cl)c(Cl)nc(Cl)c2=O)cc1	16	.	23	16	52*	.
CCC(=O)Nc1ccc(C(=O)Nc2ccc3c(c2)OCO3)cc1	-3	3	-11	18	-13	3
COc1cc2c(cc1OC)CN(C(=S)Nc1ccc(OC(F)F)cc1)CC2	4	23	45*	22	-3	1
Oc1csc(Cc2nc(-c3ccc4ccccc4c3)cs2)n1	9	2	0	38	-11	5
Cc1nc2ccccc2n1Cc1ccc(Cl)cc1	4	-2	31*	43	16	2
N#Cc1c(SC(C(=O)O)c2ccccc2)nc2c(c1-c1cccs1)CCCC2 (stereo unspecified)	-27	-10	-20	33	-8	38*
O=[N+]([O-])C(/C=C(\Cl)[N+](=O)[O-])=C(N1CCCCC1)N1CCCCC1	-21	10	-16	64*	2	6
SMILES	OX1R antag-1	TAAR1 antagonist	CHO parental Ca	OX1R antag-2	GPR7 antagonist	TAAR1 agonist
COc1ccc(N(C)S(=O)(=O)c2cccc(C(=O)OCC(=O)N(C)c3ccccc3)c2)cc1	-2	56*	-19	11	.	16
O=C(NCCc1c[nH]c2ccccc12)c1ccc(S(=O)(=O)NCc2ccco2)cc1	11	0	-12	14	-1	14
CCN1CCN(C(=O)Cn2ncc3c2-c2ccccc2OC3)CC1	-22	-8	-4	4	-5	5
Cc1ccc(N(C)S(=O)(=O)c2cccc(C(=O)OCC(=O)c3c(N)n(C)c(=O)n(C)c3=O)c2)cc1	10	66*	9	27	.	18
CN1CCN(CC(=O)Nc2cc(N3CCOCC3)ccc2[N+](=O)[O-])CC1	-4	0	2	65*	-13	1
CCOC(=O)C1CCCN(C(=S)Nc2cc(C)cc(C)c2)C1 (stereo unspecified)	-3	46	-3	12	0	50*
CCOc1ccccc1C(=O)NN1C(=O)CCC1=O	-5	-15	1	12	-6	0
CCOc1ccc(/C=N/NC(=O)c2ccccc2Cl)cc1CN1CC2CC(C1)c1cccc(=O)n1C2 (stereo unspecified)	-15	8	-30	37*	.	-2
CCn1c(N)c(C(=O)COC(=O)CCc2nc3ccccc3c(=O)[nH]2)c(=O)[nH]c1=O	-10	-26	2	7	.	1
COc1cc(NC(=S)NCCC(c2ccccc2)c2ccccc2)c(OC)cc1Cl	3	10	-13	58*	-10	1
COc1ccc2oc(C(=O)OCC(=O)N3CC(C)CC(C)C3)c(C)c2c1 (stereo unspecified)	-15	16	-25	22	.	3
CN1/C(=C\C(=S)NC(=O)c2cccc(Br)c2)C(C)(C)c2ccccc21	-20	1	-11	12	-2	1
Cc1cccc(NC(=O)CNC(=O)CCNC(=O)c2ccc(C(C)(C)C)cc2)c1C	-15	0	-18	0	.	2
Cc1cc(C(=O)N2CCCC(C(=O)c3ccc(Cl)cc3C)C2)no1 (stereo unspecified)	-12	-14	-5	12	4	1
COc1ccccc1N1CCN(CC(=O)Nc2ccccc2C(=O)NC(C)c2ccccc2)CC1 (stereo unspecified)	-18	59*	-35	9	.	32
COc1ccc(-c2cc(C(=O)Nc3ccccc3SC)no2)cc1OC	-13	1	-14	11	-16	2
CCCCn1c(N)c(N(CC(C)C)C(=O)C2CC(=O)N(Cc3ccco3)C2)c(=O)[nH]c1=O (stereo unspecified)	1	-19	1	8	-14	4
COc1ccc(S(N)(=O)=O)cc1N(C)S(=O)(=O)c1ccccc1	-6	11	-6	51	-11	7
